The source made the active and inactive calls.
What was measured:
[1] = system: A549; experiment: Cytostatic activity against human A549 cells after 48 hrs by MTT assay; format: functional, cell-based
Method in brief: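 A549 cells in medium with 10% FBS and 1% penicillin–streptomycin, exposed to compound for 48 h. MTT (5 mg/mL stock) added at the end of exposure, then 3 h further incubation. Formazan dissolved in DMSO and read at 550 nm (reference 700 nm) as a measure of succinate dehydrogenase activity. IC50 taken from the concentration–response curve. Microscopy used for confirmation.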

[2] = system: A549; experiment: Cytotoxicity against human A549 cells assessed as induction of cell death by microscopic analysis; format: functional, cell-based
[3] = system: A549; experiment: Induction of apoptosis in human A549 cells assessed as early apoptotic cells at 100 nM after 24 hrs by FITC-annexin V/propidium iodide staining-based flow cytometric analysis relative to control; format: functional
Method in brief: (§1)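 A549 cells (5 × 10^5 cells/dish) exposed to compound (24 μM, or 100 nM for vinblastine) for 24 h. Cells washed twice with PBS and stained with FITC–annexin V plus propidium iodide in FACS buffer with 0.3% BSA. Quadrant distribution read by flow cytometry against untreated cells.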

[4] = system: A549; experiment: Induction of apoptosis in human A549 cells assessed as late apoptotic cells at 100 nM after 24 hrs by FITC-annexin V/propidium iodide staining-based flow cytometric analysis relative to control; format: functional; method in brief: as §1
[5] = system: A549; experiment: Downregulation of Bcl-XL protein expression in human A549 cells at 100 nM after 24 hrs by Western blot analysis; format: functional, cell-based
Method in brief: (§2)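 Total lysates of A549 cells harvested at 0, 6, 12 and 24 h after exposure to 24 μM test agent or 100 nM vinblastine. Proteins resolved, transferred to PVDF and probed for Bcl-xL, Mcl-1, Bcl-2, Bax-1, Bid, PUMA, Bim, Bik and p53, with antibodies diluted in BlockAce and β-actin as loading reference.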

[6] = system: A549; experiment: Downregulation of Mcl-1 protein expression in human A549 cells at 100 nM after 24 hrs by Western blot analysis; format: functional, cell-based; method in brief: as §2
[7] = system: A549; experiment: Downregulation of BimEL protein expression in human A549 cells at 100 nM after 24 hrs by Western blot analysis; format: functional, cell-based; method in brief: as §2
[8] = system: A549; experiment: Upregulation of p53 protein expression in human A549 cells at 100 nM after 24 hrs by Western blot analysis; format: functional, cell-based; method in brief: as §2

Measured: Activity

CC[C@]1(O)C[C@@H]2CN(CCc3c([nH]c4ccccc34)[C@@](C(=O)OC)(c3cc4c(cc3OC)N(C)[C@H]3[C@@](O)(C(=O)OC)[C@H](OC(C)=O)[C@]5(CC)C=CCN6CC[C@]43[C@@H]65)C2)C1 [VINBLASTINE]
30%: [3] | [4]
active: [1] Dose-dependent effect | [2] | [5] | [6] | [7] | [8]

Source: ChEMBL document CHEMBL3596140, “Bisleuconothine A Induces Autophagosome Formation by Interfering with AKT-mTOR Signaling Pathway” (J Nat Prod, 2015)
